Reference: ChEMBL document CHEMBL3621183, “Discovery and crystallography of bicyclic arylaminoazines as potent inhibitors of HIV-1 reverse transcriptase” (Bioorg Med Chem Lett, 2015)
≈ marks a conversion by molar mass, not a printed value.

Columns and labels:
[1] = system: Human immunodeficiency virus 1; test: Antiviral activity against HIV1 3B harboring reverse transcriptase K103N/Y181C double mutant infected in human MT2 cells assessed as protection against viral infection by MTT assay; type: functional, organism-based
In short: (§1)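 MT-2 human T-cells infected with the HIV-1 IIIB strain carrying the listed RT mutation. […] Triplicate samples at each concentration. Compounds were >95% pure by HPLC.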

[2] = system: Human immunodeficiency virus 1; test: Antiviral activity against HIV1 3B harboring reverse transcriptase Y181C mutant infected in human MT2 cells assessed as protection against viral infection by MTT assay; type: functional, organism-based; in short: as §1
[3] = system: Human immunodeficiency virus 1; test: Antiviral activity against wild type HIV1 3B infected in human MT2 cells assessed as protection against viral infection by MTT assay; type: functional, organism-based; details: Human immunodeficiency virus 1, 3B
In short: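 HIV-1 IIIB strain tested in MT-2 human T-cells. […] Triplicate samples at each concentration.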

MT2 = test: Cytotoxicity against human MT2 cells assessed as growth inhibition by MTT assay; type: cell-based
[4] = Aqueous solubility of the compound in Britton-Robinson buffer at pH 6.5 at 25 degC by shake flask method; type: physicochemical
In short: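 Shake-flask method. Supernatant collected through a 0.2 μm syringe filter and quantified by UV-vis spectrophotometry.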

[5] = Human immunodeficiency virus 1, 3B, MT2, read-out: EC50

| SMILES | EC50 [1, 5] [nM] | EC50 ([2]; mt2) | EC50 [3] [nM] | CC50 (MT2) [nM] | EC50 [2, 5] [nM] | solubility thermodynamic [4] [µg/mL] | EC50 ([1]; mt2) |
| --- | --- | --- | --- | --- | --- | --- | --- |
| N#Cc1ccc(Nc2nc(Nc3ccc4cc(C#N)ccc4c3)nc(OCCCN3CCOCC3)n2)cc1 | 150 | Not Active | 120 | 1200 | – | – | – |
| Cc1cn2cc(C#N)cc2c(C)c1Nc1ccnc(Nc2ccc(C#N)cc2)n1 | 39 | – | 1 | 10100 | 0.57 | 8.2 (≈ 21.6 µM) | – |
| Cc1cn2cc(C#N)cc2c(C)c1Nc1nc(Cl)nc(Nc2ccc(C#N)cc2)n1 | – | Not Active | 14000 | 38000 | – | – | Not Active |
| N#Cc1ccc(Nc2nccc(Nc3ccc4cc(C#N)ccc4c3F)n2)cc1 | 790 | – | 6 | 45000 | 70 | – | – |
| Cc1c(Nc2nc(Nc3ccc(C#N)cc3)nc(OCCCN3CCOCC3)n2)ccn2cc(C#N)cc12 | – | Not Active | 1900 | 10000 | – | – | Not Active |
| Cc1cc2cc(C#N)ccc2c(C)c1Nc1ccnc(Nc2ccc(C#N)cc2)n1 | 6.9 | – | 2.9 | 7800 | 2.2 | 12.2 (≈ 31.2 µM) | – |
| Cc1c(Nc2nc(Nc3ccc(C#N)cc3)nc(OCCCN3CCOCC3)n2)ccc2cc(C#N)ccc12 | 98 | – | 21 | 5900 | 58 | – | – |
| N#Cc1ccc(Nc2nccc(Nc3c(F)cc4cc(C#N)ccc4c3F)n2)cc1 | 50 | – | 1.8 | 4800 | 6 | – | – |
| Cc1cc2cc(C#N)ccc2c(C)c1Nc1nc(Cl)nc(Nc2ccc(C#N)cc2)n1 | 67 | – | 2.3 | 7500 | 41 | – | – |
| Cc1cc2cc(C#N)ccc2c(C)c1Nc1nc(Nc2ccc(C#N)cc2)nc(OCCCN2CCOCC2)n1 | 16 | – | 17 | 17000 | 36 | – | – |
| N#Cc1ccc(Nc2nccc(Nc3cc4cc(C#N)cn4cc3F)n2)cc1 | 4600 | – | 200 | 76000 | 1600 | – | – |
| Cc1c(Nc2ccnc(Nc3ccc(C#N)cc3)n2)ccn2cc(C#N)cc12 | 170 | – | 1.4 | > 100000 | 26 | – | – |
| N#Cc1ccc(Nc2nc(Nc3ccc4cc(C#N)ccc4c3F)nc(OCCCN3CCOCC3)n2)cc1 | 180 | – | 36 | 3800 | 160 | – | – |
| Cc1cc2cc(C#N)ccc2c(C)c1Nc1ncnc(Nc2ccc(C#N)cc2)n1 | 7 | – | 1.1 | 9500 | 1.3 | 28.7 (≈ 73.3 µM) | – |
| N#Cc1ccc(Nc2nccc(Nc3c(F)cn4cc(C#N)cc4c3F)n2)cc1 | – | – | 1.4 | 1000 | 98 | – | Not Active |
| N#Cc1ccc(Nc2nccc(Nc3ccn4cc(C#N)cc4c3)n2)cc1 | – | Not Active | 200 | > 100000 | – | – | Not Active |
| Cc1cn2cc(C#N)cc2c(C)c1Nc1ncnc(Nc2ccc(C#N)cc2)n1 | 32 | – | 0.52 | 16000 | 7.1 | 33.1 (≈ 87 µM) | – |
| Cc1cn2cc(C#N)cc2cc1Nc1ccnc(Nc2ccc(C#N)cc2)n1 | 6200 | – | 30 | 72000 | 510 | – | – |
| N#Cc1ccc(Nc2ncnc(Nc3c(F)cc4cc(C#N)ccc4c3F)n2)cc1 | 65 | – | 1.2 | > 100000 | 7 | – | – |
| Cc1c(Nc2ccnc(Nc3ccc(C#N)cc3)n2)ccc2cc(C#N)ccc12 | 130 | – | 7 | > 100000 | 8.5 | – | – |
| N#Cc1ccc(Nc2ncnc(Nc3c(F)cn4cc(C#N)cc4c3F)n2)cc1 | 2200 | – | 2.7 | 20000 | 230 | – | – |
| N#Cc1ccc(Nc2nccc(Nc3ccc4cc(C#N)ccc4c3)n2)cc1 | 520 | – | 24 | > 100000 | 170 | – | – |
